13 compounds from ChEMBL document CHEMBL1137402, “Synthesis and biological evaluation of 2-(3',4',5'-trimethoxybenzoyl)-3-amino 5-aryl thiophenes as a new class of tubulin inhibitors” (J Med Chem, 2006) can be followed below.

SMILES strings stand for the structures. Active and inactive are the calls of the source. The rule behind the calls is not given here.

The first experiment has as its system HL-60. Nature of the experiment: Cell cycle arrest in HL60 cells by accumulation at G2/M phase at 8 nM. The experiment is classed as functional, cell-based. Conditions: Homo sapiens. The essentials:
(§1)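 HL60 acute myeloblastic leukemia cells exposed to compound for 24 h, then stained with propidium iodide and analyzed by flow cytometry. Populations scored in sub-G0-G1 (apoptotic), G0-G1, S and G2-M phases, relative to untreated control cells.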
Regarding `COc1cc(C(=O)c2sc(-c3ccccc3)cc2N)cc(OC)c1OC`, the outcome was Active.

Another experiment has as its system HL-60. Kind of experiment: Induction of apoptosis in HL60 cells by arrest at sub G0/G1 phase at 15 nM. It counts as functional, cell-based. Conditions: Homo sapiens. The essentials: as §1
As for `COc1cc(C(=O)c2sc(-c3cccc([N+](=O)[O-])c3)cc2N)cc(OC)c1OC`, the outcome was Active.

A further experiment concerns the target Tubulin. Kind of experiment: Inhibition of tubulin polymerization. The experiment is classed as functional, Homo sapiens.
Conditions: not given
The essentials: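 Tubulin assembly assay with tubulin at 10 µM. IC50 taken for inhibition of polymerization.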
For `COc1ccc(-c2cc(C(=O)c3cc(OC)c(OC)c(OC)c3)c(N)s2)cc1`, 1100 nM corresponded to half-maximal inhibition (IC50).

Take `COc1cc(C(=O)c2sc(-c3ccccc3)cc2N)cc(OC)c1OC`: the IC50 (usually the midpoint of a concentration-inhibition curve) was 1200 nM.

Compound `COc1cc(C(=O)c2cc(-c3ccc(F)cc3)sc2N)cc(OC)c1OC` registered an IC50 of 860 nM.

Compound `COc1cc(C(=O)c2sc(-c3cccc([N+](=O)[O-])c3)cc2N)cc(OC)c1OC` showed an IC50 of 970 nM.

Compound `COc1ccc(-c2cc(N)c(C(=O)c3cc(OC)c(OC)c(OC)c3)s2)cc1OC` yielded an IC50 of 1100 nM.

As for `COc1cc(C(=O)c2sc(-c3ccccc3Cl)cc2N)cc(OC)c1OC`, 1200 nM corresponded to half-maximal inhibition (IC50).

`COc1cccc(-c2cc(C(=O)c3cc(OC)c(OC)c(OC)c3)c(N)s2)c1` had an IC50 of 1200 nM.

For `COc1cc(C(=O)c2cc(-c3ccccc3)sc2N)cc(OC)c1OC`, the IC50 turned out to be 1300 nM.

Consider `COc1ccc(-c2cc(N)c(C(=O)c3cc(OC)c(OC)c(OC)c3)s2)cc1`, for which the IC50 was 1100 nM.

With `COc1cc(C(=O)c2sc(-c3ccc(C)cc3)cc2N)cc(OC)c1OC`, half-maximal inhibition (IC50) was put at 1100 nM.

Turning to `COc1cc(C(=O)c2sc(-c3ccsc3)cc2N)cc(OC)c1OC`, half-maximal inhibition (IC50) was put at 1300 nM.

As to `COc1cc(C(=O)c2sc(-c3cccs3)cc2N)cc(OC)c1OC`, half-maximal inhibition (IC50) was put at 1200 nM.

The compound `COc1cccc(-c2cc(N)c(C(=O)c3cc(OC)c(OC)c(OC)c3)s2)c1` displayed an IC50 of 640 nM. This IC50 is about 1.9-fold lower than that of the compound before.

In the next experiment the test system is HL-60. Nature of the experiment: Cell cycle arrest at HL60 cells by accumulation at sub G0/G1 phase at 20 nM. The experiment is classed as functional, cell-based. Conditions: Homo sapiens. The essentials:
as §1
Regarding `COc1cc(C(=O)c2sc(-c3ccsc3)cc2N)cc(OC)c1OC`, the outcome was Active.

For `COc1cc(C(=O)c2sc(-c3cccs3)cc2N)cc(OC)c1OC`, the outcome was Active.

A further experiment has as its target Tubulin (Homo sapiens) (UniProt P68371+Q9H4B7+P0DPH7+P68366+Q13509+Q71U36+P04350+Q3ZCM7+P07437+P68363+Q9BQE3+Q6PEY2+Q13885+Q9BVA1+Q9BUF5). Nature of the experiment: Inhibition of [3H]colchicine binding to tubulin at 1 uM. The experiment is classed as protein-complex assay.
Conditions: not given
The essentials: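 Binding of [3H]colchicine to tubulin. Tubulin at 1 µM, [3H]colchicine at 5 µM, inhibitor at 1 µM. Read-out is percent inhibition of colchicine binding.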
As to `COc1cc(C(=O)c2sc(-c3ccccc3)cc2N)cc(OC)c1OC`, the inhibition (usually the change of the read-out against control, counted positive when it falls) turned out to be 81%.

Regarding `COc1cc(C(=O)c2sc(-c3cccc([N+](=O)[O-])c3)cc2N)cc(OC)c1OC`, the inhibition turned out to be 74%.

`COc1ccc(-c2cc(N)c(C(=O)c3cc(OC)c(OC)c(OC)c3)s2)cc1OC`: the inhibition amounted to 53%.

In the case of `COc1cc(C(=O)c2sc(-c3ccccc3Cl)cc2N)cc(OC)c1OC`, the inhibition turned out to be 76%.

In turn, `COc1cc(C(=O)c2cc(-c3ccccc3)sc2N)cc(OC)c1OC` returned an inhibition of 77%.

`COc1ccc(-c2cc(N)c(C(=O)c3cc(OC)c(OC)c(OC)c3)s2)cc1` yielded an inhibition of 60%.

For `COc1cc(C(=O)c2sc(-c3ccc(C)cc3)cc2N)cc(OC)c1OC`, the inhibition came to 80%.

As to `COc1cc(C(=O)c2sc(-c3ccsc3)cc2N)cc(OC)c1OC`, the inhibition turned out to be 81%.

In turn, `COc1cc(C(=O)c2sc(-c3cccs3)cc2N)cc(OC)c1OC` returned an inhibition of 80%.

`COc1cccc(-c2cc(N)c(C(=O)c3cc(OC)c(OC)c(OC)c3)s2)c1` gave an inhibition of 81%.

A further experiment has as its system HL-60. Kind of experiment: Cell cycle arrest in HL60 cells by accumulation at G2/M phase at 20 nM. The experiment is classed as functional, cell-based. Conditions: Homo sapiens. The essentials: as §1
Regarding `COc1cc(C(=O)c2sc(-c3ccsc3)cc2N)cc(OC)c1OC`, the outcome was Active.

Take `COc1cc(C(=O)c2sc(-c3cccs3)cc2N)cc(OC)c1OC`: the result was Active.

Another experiment has as its system FM3A. Kind of experiment: Antiproliferative activity against mouse FM3A cells.
Conditions: not given
It counts as functional, cell-based.
The compound `COc1cc(C(=O)c2sc(-c3ccccc3)cc2N)cc(OC)c1OC` showed an IC50 of 13 nM.

Consider `COc1cc(C(=O)c2sc(-c3cccc([N+](=O)[O-])c3)cc2N)cc(OC)c1OC`, for which the IC50 was determined as 17 nM.

With `COc1ccc(-c2cc(N)c(C(=O)c3cc(OC)c(OC)c(OC)c3)s2)cc1OC`, the IC50 amounted to 72 nM.

In turn, `COc1cc(C(=O)c2sc(-c3ccccc3Cl)cc2N)cc(OC)c1OC` returned an IC50 of 34 nM.

Take `COc1ccc(-c2cc(N)c(C(=O)c3cc(OC)c(OC)c(OC)c3)s2)cc1`: the IC50 turned out to be 31 nM.

In turn, `COc1cc(C(=O)c2sc(-c3ccc(C)cc3)cc2N)cc(OC)c1OC` gave an IC50 of 16 nM.

The compound `COc1cc(C(=O)c2sc(-c3ccsc3)cc2N)cc(OC)c1OC` showed an IC50 of 3.7 nM. This IC50 lies about 4.3-fold lower than the previous one.

In turn, `COc1cc(C(=O)c2sc(-c3cccs3)cc2N)cc(OC)c1OC` returned an IC50 of 1.7 nM.

On to `COc1cccc(-c2cc(N)c(C(=O)c3cc(OC)c(OC)c(OC)c3)s2)c1`, for which the IC50 is 36 nM.

Another experiment relates to HL-60. Kind of experiment: Induction of apoptosis in HL60 cells by arrest at sub G0/G1 phase at 8 nM. Conditions: Homo sapiens. The experiment is classed as functional, cell-based. The essentials: as §1
On to `COc1cc(C(=O)c2sc(-c3ccccc3)cc2N)cc(OC)c1OC`, for which the result was Active.

The next experiment deals with L1210. Nature of the experiment: Antiproliferative activity against mouse L1210 cells.
Conditions: not given
The experiment is classed as functional, cell-based. The essentials: (§2)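 Tumor cell proliferation assay. IC50 is the compound concentration giving 50% inhibition of proliferation, taken from dose-response curves. Reported as mean ± SE from at least three independent experiments.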
The compound `COc1cc(C(=O)c2sc(-c3ccccc3)cc2N)cc(OC)c1OC` had an IC50 of 11 nM. This counts as double-digit nanomolar.

In turn, `COc1cc(C(=O)c2sc(-c3cccc([N+](=O)[O-])c3)cc2N)cc(OC)c1OC` gave an IC50 of 11 nM. That is a double-digit nanomolar value.

In turn, `COc1ccc(-c2cc(N)c(C(=O)c3cc(OC)c(OC)c(OC)c3)s2)cc1OC` came in with an IC50 of 40 nM.

The compound `COc1cc(C(=O)c2sc(-c3ccccc3Cl)cc2N)cc(OC)c1OC` registered an IC50 of 20 nM. Against the preceding compound, the IC50 is about 2-fold lower.

With `COc1ccc(-c2cc(N)c(C(=O)c3cc(OC)c(OC)c(OC)c3)s2)cc1`, half-maximal inhibition (IC50) was put at 45 nM.

For the compound `COc1cc(C(=O)c2sc(-c3ccc(C)cc3)cc2N)cc(OC)c1OC`, half-maximal inhibition (IC50) was put at 18 nM.

For the compound `COc1cc(C(=O)c2sc(-c3ccsc3)cc2N)cc(OC)c1OC`, the IC50 amounted to 12 nM.

`COc1cc(C(=O)c2sc(-c3cccs3)cc2N)cc(OC)c1OC` yielded an IC50 of 9.8 nM. The IC50 values of the last two compounds are within 1.5-fold of each other.

In turn, `COc1cccc(-c2cc(N)c(C(=O)c3cc(OC)c(OC)c(OC)c3)s2)c1` gave an IC50 of 22 nM.

Another experiment deals with HL-60. Kind of experiment: Cell cycle arrest in HL60 cells by accumulation at G2/M phase at 15 nM. It counts as functional, cell-based. Conditions: Homo sapiens. The essentials: as §1
Consider `COc1cc(C(=O)c2sc(-c3cccc([N+](=O)[O-])c3)cc2N)cc(OC)c1OC`, for which the outcome was Active.

In another experiment the test system is MOLT-4. Nature of the experiment: Antiproliferative activity against human Molt4/C8 cells. The experiment is classed as functional, cell-based.
Conditions: not given
The essentials:
as §2
With `COc1cc(C(=O)c2sc(-c3ccccc3)cc2N)cc(OC)c1OC`, the IC50 turned out to be 5.3 nM.

Compound `COc1cc(C(=O)c2sc(-c3cccc([N+](=O)[O-])c3)cc2N)cc(OC)c1OC` returned an IC50 of 7.5 nM.

Regarding `COc1ccc(-c2cc(N)c(C(=O)c3cc(OC)c(OC)c(OC)c3)s2)cc1OC`, it took 20 nM to reach half-maximal inhibition (IC50).

In turn, `COc1cc(C(=O)c2sc(-c3ccccc3Cl)cc2N)cc(OC)c1OC` came in with an IC50 of 17 nM. This IC50 and that of the compound before are within 1.5-fold of each other.

As for `COc1ccc(-c2cc(N)c(C(=O)c3cc(OC)c(OC)c(OC)c3)s2)cc1`, the midpoint of inhibition, the IC50, lay at 18 nM.

In turn, `COc1cc(C(=O)c2sc(-c3ccc(C)cc3)cc2N)cc(OC)c1OC` came in with an IC50 of 16 nM.

In turn, `COc1cc(C(=O)c2sc(-c3ccsc3)cc2N)cc(OC)c1OC` registered an IC50 of 8.8 nM.

Turning to `COc1cc(C(=O)c2sc(-c3cccs3)cc2N)cc(OC)c1OC`, the IC50 stood at 8.9 nM. This IC50 and that of the compound before are within 1.5-fold of each other.

The compound `COc1cccc(-c2cc(N)c(C(=O)c3cc(OC)c(OC)c(OC)c3)s2)c1` registered an IC50 of 17 nM. This IC50 lies about 1.9-fold higher than the previous one.

The test system of another experiment is HL-60. Kind of experiment: Cell cycle arrest in HL60 cells by accumulation at G2/M phase at 40 nM. The experiment is classed as functional, cell-based. Conditions: Homo sapiens. The essentials:
as §1
On to `COc1cc(C(=O)c2sc(-c3ccccc3)cc2N)cc(OC)c1OC`, for which the result was Active.

In another experiment the test system is HL-60. Nature of the experiment: Cell cycle arrest in HL60 cells by accumulation at S phase at 8 nM. The experiment is classed as functional, cell-based. Conditions: Homo sapiens. The essentials: as §1
As for `COc1cc(C(=O)c2sc(-c3ccccc3)cc2N)cc(OC)c1OC`, the result was Active.

The test system of another experiment is CCRF-CEM. Kind of experiment: Antiproliferative activity against human CEM cells. The experiment is classed as functional, cell-based.
Conditions: not given
In turn, `COc1cc(C(=O)c2sc(-c3ccccc3)cc2N)cc(OC)c1OC` yielded an IC50 of 4.5 nM. This lies in the single-digit nanomolar range.

`COc1cc(C(=O)c2sc(-c3cccc([N+](=O)[O-])c3)cc2N)cc(OC)c1OC` had an IC50 of 5.9 nM.

Take `COc1ccc(-c2cc(N)c(C(=O)c3cc(OC)c(OC)c(OC)c3)s2)cc1OC`: the IC50 is 20 nM. This IC50 is about 3.4-fold higher than that of the compound before.

Consider `COc1cc(C(=O)c2sc(-c3ccccc3Cl)cc2N)cc(OC)c1OC`, for which the IC50 came to 16 nM.

In turn, `COc1ccc(-c2cc(N)c(C(=O)c3cc(OC)c(OC)c(OC)c3)s2)cc1` registered an IC50 of 19 nM.

With `COc1cc(C(=O)c2sc(-c3ccc(C)cc3)cc2N)cc(OC)c1OC`, 15 nM corresponded to half-maximal inhibition (IC50).

For the compound `COc1cc(C(=O)c2sc(-c3ccsc3)cc2N)cc(OC)c1OC`, the IC50 was 9.6 nM.

Regarding `COc1cc(C(=O)c2sc(-c3cccs3)cc2N)cc(OC)c1OC`, the IC50 came to 9.4 nM. The IC50 values of the last two compounds are within 1.5-fold of each other.

Turning to `COc1cccc(-c2cc(N)c(C(=O)c3cc(OC)c(OC)c(OC)c3)s2)c1`, 16 nM corresponded to half-maximal inhibition (IC50).
